PG9 Ab binder = binders of HIV-1 gp120 antibody PG9, primary screen, biochemical, TR-FRET; inhibition, % at 6.7 µM; AID 624416, 2012; TR-FRET gp120-PG9 antibody binding; HIV-1 gp120 / PG9 antibody interaction; 0.43% of 360,000 active; in the data active = inhibition above about 8.5%
NR2E3 ag-1 = NR2E3 agonists in two-hybrid cells, primary screen, cell-based, luminescence, CHO-S, Gal4-NCOR/VP16-NR2E3; luciferase; Photoreceptor-specific nuclear receptor (Homo sapiens), Q9Y5X4; inhibition of corepressor binding, % at 3.98 µM; 0.35% of 360,000 active; AID 602229, 2012;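 active = inhibition above the mean of all tested compounds plus 3 SD, cut at about 70% in these data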;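 also: higher means lower luciferase signal from less NR2E3 corepressor binding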
Target sequence (Q9Y5X4 whole entry, looked up, the tested form may be a part): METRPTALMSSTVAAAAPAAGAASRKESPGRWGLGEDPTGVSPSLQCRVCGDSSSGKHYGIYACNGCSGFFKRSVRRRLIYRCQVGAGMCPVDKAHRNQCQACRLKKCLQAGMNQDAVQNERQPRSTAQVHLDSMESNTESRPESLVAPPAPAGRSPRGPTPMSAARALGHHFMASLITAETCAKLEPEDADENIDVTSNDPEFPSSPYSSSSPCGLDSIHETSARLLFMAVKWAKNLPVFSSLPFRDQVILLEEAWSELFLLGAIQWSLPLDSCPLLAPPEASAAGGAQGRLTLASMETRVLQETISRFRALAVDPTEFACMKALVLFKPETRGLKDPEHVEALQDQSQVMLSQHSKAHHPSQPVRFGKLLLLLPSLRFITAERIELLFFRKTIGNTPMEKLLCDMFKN
Rev-erbA mod = modulators of Rev-erb alpha DNA binding, primary screen, biochemical, FITC-DNA, fluorescence polarization, uHTS | Nuclear receptor subfamily 1 group D member 1 (Homo sapiens), P20393 | Rev-erbα–FITC-DNA binding, 90 min | activity, % at 10 µM | 0.79% of 370,000 active | AID 1259318, 2017;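 active = activity above about 14%, limit read from the data; passing the limit was not always enough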
NR2E3 ag-2 = inhibitors of NR2E3-RetCOR corepressor binding, primary screen, NR2E3 agonist project, biochemical, TR-FRET, GST-NR2E3, biotin-RetCOR; inhibition of corepressor binding, % at 4.78 µM; 1536-well; Photoreceptor-specific nuclear receptor (Homo sapiens), Q9Y5X4; 0.12% of 320,000 active; AID 2300, 2010;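 active = percent inhibition above the cutoff of mean plus 3 SD of all tested compounds, set per screening campaign, cut at about 20% in these data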
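Test system: GST-NR2E3 and biotin-RetCOR proteins | Quantity: 1.35 nM GST-tagged NR2E3 final | Medium: Tris pH 7.5 | Also added: 7 nM biotin-RetCOR | Dosing: Compound at 4.8 µM, single dose | Timing: 5 h at 4 °C | Detection: Time-resolved FRET | Read-out basis: Percent inhibition | Benchmarks: Biotin wells as high control, 0.6% DMSO wells as low control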
MC4R barr agon = MC4R agonists recruiting beta-arrestin, primary screen, cell-based, luminescence, agonist arm of biased-ligand search | AID 540308, 2011 | U2OS MC4R beta-arrestin complementation; percent of melanotan II response, DMSO zero | 0.98% of 360,000 active | activation, % at 8.9 µM | Melanocortin receptor 4 (Homo sapiens), P32245;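 active = activation above a per-plate cutoff, the mean activation of sample wells on that plate plus 3 SD, cut at about 8% in these data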
MC4R antagonist = MC4R antagonists of cAMP signaling, primary screen, cell-based, TR-FRET, antagonist arm of biased-ligand search | Melanocortin receptor 4 (Homo sapiens), P32245 | MC4R-expressing cells, MTII-stimulated cAMP, LANCE TR-FRET | inhibition, % at 6.5 µM | 0.48% of 360,000 active | AID 540295, 2011;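 active = inhibition above its plate's cutoff, the mean of tested wells on that plate plus 3 SD, cut at about 29% in these data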
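Material: U2OS-MC4R stable cell line | Reagent: Melanotan II challenge after compound preincubation | Doses: One concentration, 6.5 µM nominal | Incubation: 30-min compound preincubation, 1-h Melanotan II challenge, 1-h detection, room temperature | Signal: TR-FRET cAMP assay | Replicates: One well per compound, no replicates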
PG9 binder conf = binders of anti-gp120 antibody PG9, confirmation, biochemical, TR-FRET; shares compounds with PG9 Ab binder; TR-FRET PG9 antibody binding; inhibition, % at 6.7 µM; 90% of 1,500 active; AID 651571, 2012; in the data active = inhibition above about 9%
PGV04 counter = binders of control antibody PGV04, counter-screen for PG9 antibody binder project, biochemical, TR-FRET, distinct HIV envelope site; AID 651604, 2012; inhibition, % at 6.7 µM; 95% of 1,500 active; shares compounds with PG9 Ab binder; TR-FRET PGV04 antibody-gp120 binding; in the data active = inhibition above about 9.5%
A number is an active result; – = inactive; · = no result shown; ! = not active in a repeat. The list is not random: actives were taken first. Their share in the collection is about 2.7%.

SMILES	PG9 Ab binder	NR2E3 ag-1	Rev-erbA mod	NR2E3 ag-2	MC4R barr agon	MC4R antagonist	PG9 binder conf	PGV04 counter
O=C(Nc1ccc(N2CCN(C(=O)c3ccccc3)CC2)cc1)c1ccc2c(c1)OCCO2	–	–	–	–	–	–	·	·
Cc1cc(NC2C3CC4CC(C3)CC2C4)n2nnnc2n1 (centres undefined)	24	–	–	–	–	–	29	39
O=C(Nc1ccc(-n2cnnn2)cc1)C1CCCN1C(=O)NC1CCCCC1 (centres undefined)	–	–	–	–	–	–	·	·
CCOc1ccc(N2C(=O)CC(Sc3n[nH]c(-c4ccccc4)n3)C2=O)cc1 (centres undefined)	–	–	–	–	–	–	·	·
CCOC(=O)Nc1ccc(Oc2ccccc2)cc1	–	–	–	–	–	–	·	·
O=S(=O)(c1ccc2c(c1)C(=NO)c1cc(S(=O)(=O)N3CCCCC3)ccc1-2)N1CCCCC1	–	–	–	–	–	–	·	·
COc1ccc(C2Nc3ccccc3C(=O)N2NC(C)=O)c(OC)c1 (centres undefined)	–	–	–	–	–	–	·	·
Cc1ccc(N=Cc2ccc(O)cc2O)cc1F	17	–	–	–	–	–	11	15
O=C(COc1ccc(S(=O)(=O)N2CCOCC2)cc1)Nc1ccccc1F	–	–	–	–	–	–	·	·
COc1cc(C(C)=O)ccc1Oc1ncnc2c1cnn2-c1cccc(Cl)c1	–	–	–	–	–	–	·	·
Cn1c(SCC(=O)N2CCc3ccccc32)nnc1-c1ccc(S(=O)(=O)N2CCCC2)cc1	9.5	–	–	–	–	–	17	25
O=c1oc(-c2ccccc2F)nc2c1cnn2-c1ccccc1	20	–	–	–	–	–	49	58
S=c1nc(Cc2ccc(Cl)cc2)[nH]c2ccccc12	16	–	–	–	8.9	–	–	11
CCC1(CC)Cc2ccccc2-c2[nH]c(=S)[nH]c(=O)c21	17	–	–	–	–	–	–	–
O=[N+]([O-])c1ccc(-c2nc3ccc([N+](=O)[O-])cc3[nH]2)cc1	–	–	–	–	–	–	·	·
COC(=O)c1cc2oc(C)cc2n1CC(=O)Nc1cc(C)cc(C)c1	9.2	–	–	–	–	–	16	26
CC(C)c1nnc(NC(=O)c2ccc3ccccc3c2)s1	11	–	–	–	–	–	18	32
N#Cc1cccc(NC(=O)CSc2nnc(-c3n[nH]c4ccccc34)o2)c1	9.4	–	–	–	–	–	–	10
CC1CCCN(C(=O)c2ccc(COc3ccccc3Br)cc2)C1 (centres undefined)	–	–	–	–	–	–	·	·
NC(=O)c1ccc(NC(=O)COC(=O)c2c[nH]c3ccccc23)cc1	10	–	–	·	–	–	8.9	16
Cc1ccc2cc(F)c(F)c(F)c2n1	–	–	–	·	·	·	·	·
CC(=O)Nc1ccc(NC(=O)c2ccc(COc3ccccc3)cc2)cc1	–	–	–	–	–	–	·	·
O=c1[nH]c2ccccc2cc1CN(c1ccccc1)S(=O)(=O)c1ccccc1	18	–	–	–	–	–	25	27
Fc1cccc(-c2n[nH]c(=S)n2-c2ccccc2)c1	15	–	–	–	–	–	–	9.5
Cc1cc(-c2n[nH]c(=S)n2-c2ccccc2)nn1C	–	–	–	–	–	–	·	·
SMILES	PG9 Ab binder	NR2E3 ag-1	Rev-erbA mod	NR2E3 ag-2	MC4R barr agon	MC4R antagonist	PG9 binder conf	PGV04 counter
COc1ccc(Oc2ccc3c(C(F)(F)F)cc(C(F)(F)F)nc3n2)cc1	–	–	–	–	–	–	·	·
Cc1cc(C)n(C(=O)c2sc3cc(F)ccc3c2Cl)n1	·	·	·	–	·	·	·	·
Cc1cc2sc(C(=O)O)c(C)c2s1	16	–	–	–	–	–	21	28
O=C(C[C@H]1CC[C@@H](NC(=O)Nc2ccc3c(c2)OCO3)[C@@H](CO)O1)NCc1ccccc1	14	·	–	·	·	·	–	19
CCCSC1=C(C#N)C(c2cccs2)C(C(=O)Nc2ccccc2)=C(C)N1 (centres undefined)	–	–	–	–	–	–	·	·
CCCCOc1ccc(C(=O)Nn2c(-c3cccs3)nc3ccccc3c2=O)cc1	30	–	–	–	–	–	37	59
CCOC(=O)c1ccc(NCc2ccc3c(c2)OCO3)cc1	–	–	–	–	–	–	·	·
CC1CCN(Cc2c(C(=O)N/N=C/c3cc(Br)ccc3O)nnn2-c2nonc2N)CC1	–	–	–	–	–	–	·	·
COc1ccc(Cc2nc3ccc(C(=O)N4C[C@@H](C)O[C@@H](C)C4)cc3o2)cc1OC	–	–	–	–	–	–	·	·
Cc1ccc(Cl)cc1N1CCN(C(=O)CCS(=O)(=O)c2cccc3nonc23)CC1	–	–	–	–	–	–	·	·
CC(=O)c1c(C)[nH]c(C(=O)Nc2ccc(C)c(S(=O)(=O)Nc3ccc(C)cc3C)c2)c1C	11	–	–	–	–	–	13	16
O=C1c2cccc([N+](=O)[O-])c2C(=O)N1c1c[nH]c(=O)[nH]c1=O	–	–	–	–	–	–	·	·
O=C(C1CCN(S(=O)(=O)c2cccs2)CC1)N1CCc2ccccc2C1	–	–	–	–	–	–	·	·
COC(=O)c1ccc(C2C(C(=O)c3cc4ccccc4o3)=C(O)C(=O)N2CCCN(C)C)cc1 (centres undefined)	19	–	–	–	–	–	20	29
O=C(Nc1ccccc1N1CCCC1)c1cc(S(=O)(=O)N2CCOCC2)ccc1Cl	–	–	–	–	–	–	·	·
COc1ccc(C(=O)COC(=O)c2cccc(-n3cnnn3)c2)c(OC)c1	18	–	–	–	–	–	–	–
O=C(Nc1ccccc1C(=O)Nc1ccccc1)c1ccccc1F	21	–	–	–	–	–	21	28
Cc1cc(OCCCC(=O)NNC(=O)c2ccncc2)ccc1Cl	–	–	–	–	–	–	·	·
COc1ccc(C(C(=O)NC2CCCC2)N2CCc3ccccc32)cc1 (centres undefined)	12	–	–	–	–	–	25	34
